One data set deals with DU-145 cells. Briefly: MTT cytotoxicity assay, DU-145. Format: cell-based. As to conditions: Homo sapiens, DU-145, 72 h, read-out: IC50 DU-145 Prostate. In a few lines:
(§1)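 Cells grown as monolayers in DMEM with 4.5 g glucose, 10% FBS and 1% penicillin/streptomycin. Seeded cells exposed for 72 h to several concentrations of test compound (0.1–100 μM), then given MTT for 4 h. Formazan dissolved in DMSO; absorbance read at 570 nm. IC50 taken as the mean of three independent experiments in triplicate; 100 μM cut-off.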
For orientation: Formazan colour is commonly taken as a measure of viable cells.

Another data set relates to HCT-116. Nature of the data set: MTT cytotoxicity assay, HCT-116. In kind it is cell-based. The following applies: Homo sapiens, HCT-116, 72 h, read-out: IC50 HCT-116 Colon. In a few lines:
as §1

The next data set concerns HT-29 cancer cells. Briefly: MTT cytotoxicity assay, HT-29. Format: cell-based. The following applies: Homo sapiens, HT-29, 72 h, read-out: IC50 HT-29 Colon. In a few lines: as §1
The test system of another data set is HEK293/pcDNA3.1. Briefly: MTT cytotoxicity assay, HEK293/pcDNA3.1. Format: cell-based, human. The following applies: for IC50: Homo sapiens, HEK293, 72 h, read-out: IC50 HEK293/pcDNA.3.1 Normal; for significant cytotoxicity in human embryonic kidney cells: at a concentration of less than 50 μM. In a few lines: as §1
Data set [1] relates to mouse fibroblast (NIH/3T3). Briefly: MTT cytotoxicity assay, NIH/3T3. In kind it is cell-based. As to conditions: NIH3T3, 72 h, read-out: IC50 3T3 Normal. In a few lines: as §1
Data set [2] has as its system A2780 cells. Nature of the data set: Colony formation assay. As to conditions: 10 or 20 μM, incubated 24 hrs, colonies over 2 weeks. Format: cell-based. In a few lines: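 A2780 cells exposed to vehicle (0 μM) or test compound (10 or 20 μM) for 24 h, then reseeded at very low density in six-well plates and grown 2 weeks. Colonies fixed, stained and counted under a microscope; colony formation rate calculated. Repeated independently in triplicate.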

Data set [3] concerns A2780 cells. Nature of the data set: Annexin V based apoptosis assay. In kind it is cell-based. The following applies: 24 h; for Q1 (flow cytometry quadrant): control Q1 94.1%; for Q2 (flow cytometry quadrant, apoptosis): control Q2 5.87 %. On the technique in general: A flow cytometer gives signals particle by particle.
The subject of data set [4] is A2780 cells. Briefly: Nuclear condensation-based apoptosis assay. In kind it is cell-based. As to conditions: 5, 10, or 20 μM at 24 and 48 h.

The values below come from article PMC6522656 (Heliyon, 2019).

Take `Cc1cc2cc(C=C3C(=O)Nc4ccccc43)c(Cl)nc2cc1C` [LM03, 3-((2-chloro-6,7-dimethylquinolin-3-yl)methylene)indolin-2-one]: the IC50 is above 100 µM with DU-145 cells; above 100 µM in the data set on HCT-116; above 100 µM in the data set on HT-29 cancer cells; 97.4 µM in the data set on HEK293/pcDNA3.1; above 100 µM in data set [1].
For the compound `O=C1Nc2ccccc2C1=Cc1cc2ccccc2nc1Cl` [LM01, 3-((2-chloroquinolin-3-yl)methylene)indolin-2-one], the IC50 with DU-145 cells was 77.5 µM; in the data set on HCT-116, above 100 µM; with HT-29 cancer cells it was above 100 µM; with HEK293/pcDNA3.1, 64.5 µM; in data set [1], above 100 µM.
On to `COc1ccc2cc(C=C3C(=O)Nc4ccccc43)c(Cl)nc2c1` [LM05, 3-((2-chloro-7-methoxyquinolin-3-yl)methylene)indolin-2-one], for which the IC50 was above 100 µM in the data set on DU-145 cells; 56.2 µM in the data set on HCT-116; above 100 µM in the data set with HT-29 cancer cells; above 100 µM in the data set on HEK293/pcDNA3.1; above 100 µM in data set [1].
As for `O=C1Nc2ccccc2C1=Cc1cc2cc(Br)ccc2nc1Cl` [LM10, 3-((6-bromo-2-chloroquinolin-3-yl)methylene)indolin-2-one], the IC50 in the data set with DU-145 cells was above 100 µM; in the data set on HCT-116 it was 41.3 µM; in the data set on HT-29 cancer cells it was above 100 µM; in the data set on HEK293/pcDNA3.1 it was 50.5 µM; in data set [1] it was above 100 µM. In the data set with HEK293/pcDNA3.1, the “significant cytotoxicity in human embryonic kidney cells” value was “produced significant cytotoxicity”.
In the case of `O=C1Nc2ccccc2C1=Cc1cc2cc(Cl)ccc2nc1Cl` [LM08, 3-((2,6-dichloroquinolin-3-yl)methylene)indolin-2-one], the IC50 with DU-145 cells is 91.2 µM; in the data set with HCT-116, 77.8 µM; in the data set with HT-29 cancer cells, above 100 µM; with HEK293/pcDNA3.1, 64.3 µM; in data set [1], above 100 µM. In addition, the “colony formation of A2780 cells” value in the data set on A2780 cells [2] is listed as “significantly inhibited”. Further, the “Q1 (flow cytometry quadrant)” value in the data set on A2780 cells [3] (10 μM) worked out at 64.8%; in the data set on A2780 cells [3] (20 μM), 61.5%. Besides, the entries for the “Q2 (flow cytometry quadrant, apoptosis)” value in the data set with A2780 cells [3] (10 μM) and with A2780 cells [3] (20 μM) were 34.6% and 36.9%, respectively. Further, the “nuclear morphology of A2780 cells (DAPI staining)” value in the data set on A2780 cells [4] is reported as “nuclear condensation”.
In the case of `COc1cccc2cc(C=C3C(=O)Nc4ccccc43)c(Cl)nc12` [LM07, 3-((2-chloro-8-methoxyquinolin-3-yl)methylene)indolin-2-one], the IC50 with DU-145 cells is 11 µM; in the data set with HCT-116, above 100 µM; with HT-29 cancer cells, above 100 µM; with HEK293/pcDNA3.1, 80.8 µM; in data set [1] it was above 100 µM.
Consider `COc1ccc2nc(Cl)c(C=C3C(=O)Nc4ccccc43)cc2c1` [LM04, 3-((2-chloro-6-methoxyquinolin-3-yl)methylene)indolin-2-one], for which the IC50 with DU-145 cells is 47.2 µM; with HCT-116 it was 60.9 µM; in the data set with HT-29 cancer cells it was above 100 µM; in the data set with HEK293/pcDNA3.1, 39.9 µM; in data set [1], above 100 µM. The “significant cytotoxicity in human embryonic kidney cells” value in the data set on HEK293/pcDNA3.1 is recorded as “produced significant cytotoxicity”.
As to `O=C1Nc2ccccc2C1=Cc1cc2ccc3ccccc3c2nc1Cl` [LM11, 3-((2-chlorobenzo[h]quinolin-3-yl)methylene)indolin-2-one], the IC50 in the data set on DU-145 cells is 95.7 µM; with HCT-116, above 100 µM; with HT-29 cancer cells, above 100 µM; in the data set with HEK293/pcDNA3.1, 75.3 µM; in data set [1] it was above 100 µM.
Regarding `O=C1Nc2ccccc2C1=Cc1cc2ccc(Cl)cc2nc1Cl` [LM09, 3-((2,7-dichloroquinolin-3-yl)methylene)indolin-2-one], the IC50 was 54.9 µM in the data set on DU-145 cells; 75.2 µM in the data set on HCT-116; above 100 µM with HT-29 cancer cells; 63.2 µM with HEK293/pcDNA3.1; above 100 µM in data set [1].
With `COc1cc2cc(C=C3C(=O)Nc4ccccc43)c(Cl)nc2cc1OC` [LM06, 3-((2-chloro-6,7-dimethoxyquinolin-3-yl)methylene)indolin-2-one], the IC50 is above 100 µM in the data set on DU-145 cells; 75 µM with HCT-116; above 100 µM in the data set with HT-29 cancer cells; above 100 µM in the data set on HEK293/pcDNA3.1; above 100 µM in data set [1].
As for `Cc1ccc2nc(Cl)c(C=C3C(=O)Nc4ccccc43)cc2c1` [LM02, 3-((2-chloro-6-methylquinolin-3-yl)methylene)indolin-2-one], the IC50 in the data set with DU-145 cells is above 100 µM; with HCT-116, 52.1 µM; with HT-29 cancer cells it was above 100 µM; with HEK293/pcDNA3.1 it was 73.4 µM; in data set [1] it was above 100 µM.
